# CaV13 ICDI inh = Disruptors of the CACNA1D IQ motif to Ca2+-dependent inactivation inhibitor domain association, primary screening, Förster resonance energy transfer in intact living …; actives 0.098% (n = 340,000); AID 743397; inhibition, % at 12.3 µM; HEK cells, CFP/YFP FRET ICDI-IQ, plate reader, 10 min; percent FRET-ratio fall versus neutral wells;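 active = mean replicate inhibition of at least 30% and at least 1% of replicates passing that level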;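 note: 0% = median of the neutral control wells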
# FAS TE block = blocks the thioesterase domain of human fatty acid synthase | P49327 | recombinant FAS-TE, OMFH fluorogenic substrate, fluorescence endpoint | inhibition, % at 15 µM | actives 0.67% (n = 360,000);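 active = compounds whose normalised, plate-corrected inhibition of enzyme fluorescence in the single-dose primary screen is 50% or more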;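 note: 0% = DMSO with enzyme and 100% = substrate without enzyme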
# Arr AP2 block = human beta-arrestin and AP2 interaction inhibition; FITC-arrestin peptide / GST-AP2 beads, flow cytometry; AP2 beta2 appendage carries R879A mutation; inhibition, % at 10 µM; actives 0.31% (n = 340,000); AID 504490;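 active = inhibition above a set limit, near 3 SD of compounds lacking own fluorescence, cut at about 54% in these data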;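 note: plate controls were DMSO wells for no effect and 5 µM unlabelled arrestin peptide for full effect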
#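 Material – GST-tagged AP2 beta2-adaptin appendage (R879A) on 4 µm glutathione beads · Probe or stimulus – fluorescein-tagged arrestin peptide at 50 nM final · Timing – 12 min plus 1 h, RT · Detection – bead flow cytometry, FITC channel · Read-out basis – inhibition as reduced fluorescein signal on beads, percent · Medium – PBS plus Tween 20 (0.05%) and BSA (0.1%)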
# NRP1-CendR mod = NRP-1/CendR interaction modulation | FAM-RPARPAR peptide binding to NRP-1, fluorescence polarization | inhibition, % at 25 µM | actives 0.85% (n = 360,000);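 active = inhibition or corrected inhibition above about 18%, plus a signal ratio from 0.5 to 1.5, limit read from the data, passing the limit was not always enough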
# ADAM10 inh = ADAM10 inhibition, QFRET primary screen | inhibition, % at 7 µM | recombinant ADAM10, EDANS/DABCYL FRET peptide cleavage, 3 h | actives 0.62% (n = 370,000) | O14672;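 active = inhibition above a per-campaign cutoff equal to the mean of compounds falling between control-based bounds plus 3 SD, cut at about 20% in these data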;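 note: 0% = DMSO wells while the 100% control is not disclosed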
# ADAM17 inh = inhibitors of human ADAM17; P78536; actives 0.83% (n = 370,000); inhibition, % at 6.95 µM; AID 720648; recombinant ADAM17, EDANS/DABCYL FRET peptide cleavage;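 active = inhibition above the mean of compounds lying between control limits plus 3 SD, set per campaign, cut at about 8.5% in these data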;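 note: 0% = DMSO-only wells as the low control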
# The depositor's hits bear a star; / = no result given; ! = repeats disagree. In the library only some 2.9% were active in any assay of this set; here they are far more common.
SMILES,CaV13 ICDI inh,FAS TE block,Arr AP2 block,NRP1-CendR mod,ADAM10 inh,ADAM17 inh
CCCCn1c(SCC(=O)Nc2cc(C)on2)nnc1-c1cccnc1,-6.3,-4.9,-13.4,21.8*,-0.9,-3.4
O=C(Nc1ccccc1O)c1cc(S(=O)(=O)N2CCOCC2)c(Cl)cc1Cl,-8.6,-5.5,4.8,-0.1,6.3,0.1
O=C(C1=NN(c2ccccc2)C2C(=O)N(c3cccc(Cl)c3)C(=O)C12)c1ccccc1 (stereo not given),-41.0,64.4*,4.8,135.0,-12.0,-4.8
CC1CCCCC12NC(=O)N(CC(=O)Nc1ccc(Cl)c(S(=O)(=O)N3CCOCC3)c1)C2=O (stereo not given),-5.8,2.2,-6.2,-5.1,1.6,-2.4
CCCS(=O)(=O)N1CCC(Cc2ccc(OC)cc2)(C(=O)OCC)CC1,-6.0,5.7,8.8,39.3*,1.2,-0.8
CN(C)CCN1CCN(C2CN(Cc3ccc([N+](=O)[O-])cc3)S(=O)(=O)C2)CC1 (stereo not given),-5.7,-10.9,/,22.2*,-2.8,-5.0
Cc1ccc(S(=O)(=O)/C(C#N)=C/c2c(N3CC(C)OC(C)C3)nc3c(C)cccn3c2=O)cc1 (stereo not given),-10.1,55.6*,4.6,-15.3,-6.8,-1.3
NC1=NC[C@H](Cc2ccc(O)cc2)N1CC1CCCCC1,-5.3,-16.8,6.8,13.4,8.7,-0.3
CCN(CC(=O)Nc1ccc2c(c1)OCCO2)C(=O)CCc1ccccc1Cl,-6.6,4.9,-0.7,-2.3,2.4,2.0
CN1CCN(S(=O)(=O)c2ccc(N3CCc4ccccc4C3)nc2)CC1,-5.0,41.7,3.2,21.4*,-7.5,-0.4
CC(C)(C)c1ccc(SCCc2cccnc2)cc1,-20.9,10.8,-3.9,30.9*,1.0,0.7
NC(=NCc1ccccc1)NC(=O)OCc1ccccc1,/,/,/,/,-2.5,-2.0
COc1ccccc1NS(=O)(=O)c1cc(N/C(=N\S(=O)(=O)c2ccccc2)c2ccc(F)cc2)ccc1Cl,-3.8,29.7,32.7,33.6*,16.3,7.8
O=C(OCc1cn(Cc2cc(F)ccc2F)nn1)N1CCOCC1,/,/,/,/,-4.2,-3.7
COc1ccccc1NC(=S)N(Cc1ccc(Cl)cc1)CC1CCC(C(=O)O)CC1 (stereo not given),-19.5,1.4,15.6,27.5*,1.9,-1.7
COc1ccc(C(=O)Nc2ccc(S(=O)(=O)Nc3ncccn3)cc2)cc1OC,-5.0,2.5,-2.9,3.0,11.6,2.3
COC(=O)CCC(=O)N(CCN(Cc1ccccc1)C(=O)CCC(=O)OC)Cc1ccccc1,-5.1,-0.4,2.0,0.0,-4.3,-4.2
COc1ccc(/C=C2\SC(=S)N(CC(=O)OCC(=O)Nc3ccc([N+](=O)[O-])cc3OC)C2=O)cc1,-0.7,-3.4,-10.4,-0.7,-0.2,-1.6
COc1ccccc1N1CCN(C2CCCN(C(=O)CN3CCCCC3=O)C2)CC1 (stereo not given),-7.4,-8.7,-8.2,20.2*,-0.6,0.2
C=CCN1[C@H](C)COc2cc(N3CCSCC3)ccc2S1(=O)=O,/,/,/,/,1.6,1.8
O=C(c1cnn2c(C(F)F)cc(-c3ccccc3)nc12)N1CCc2ccccc2C1,16.8,27.1,5.6,-0.5,-46.7,-12.9
Cc1ccc(S(=O)(=O)NCc2ccncc2)cc1C,-1.2,-3.7,17.0,21.9*,-1.4,1.6
CCC(=O)NC(=S)Nc1ccc(S(=O)(=O)NC(C)=O)cc1,-3.0,-6.5,-7.1,24.7*,4.5,-1.6
COC(=O)[C@@]12C[C@@H](CC(=O)NCCc3ccccc3OC)C(=O)N(CCc3ccc(OC)c(OC)c3)C1=CCC(C)(C)C2,-9.0,/,/,-8.4,11.5,6.0
COc1ccccc1-c1cnc(C(O)c2c(C)cc(C)cc2C)[nH]1 (stereo not given),-6.8,-1.8,/,-3.9,-10.2,-9.3
COC(=O)[C@]1(Cc2ccccc2)N[C@H](c2ccc(-c3ccc4c(c3)OCO4)cc2)[C@@H]2C(=O)N(C)C(=O)[C@@H]21,-10.9,85.7*,7.8,0.0,-5.7,-2.9
O=C(Nc1ccc2c(c1)OCCO2)c1ccc(NC(=O)C2CCCO2)cc1 (stereo not given),93.3*,-6.1,1.5,16.1,-10.7,-3.7
COCCn1c(SCC(=O)c2ccc(F)cc2)nnc1C(C)C,-3.8,-1.7,3.1,23.5*,3.1,-2.6
O=C(NCc1ccc(Cl)cc1)C1CCC(=O)N(C2CC2)C1 (stereo not given),-5.1,-6.8,-15.3,20.2*,-5.2,-1.6
